Measured values reported in ChEMBL document CHEMBL1154352, “Toll-like receptor 7 selective synthetic oligoribonucleotide agonists: synthesis and structure-activity relationship studies” (J Med Chem, 2009).
Blank lines part the entries; values can stand above or below the molecule they belong to. Activity calls are given as the source filed them. No cut-off for these calls is given here.

Tests used:
[1] = biological target: T1, Toll-like receptor 7 (Homo sapiens) (UniProt Q9NYK1); test: Activation of human TLR7 expressed in HEK293XL assessed as fold induction of NF-kappaB activity at 50 ug/ml after 18 hrs by reporter gene assay relative to control
T1 sequence (whole entry): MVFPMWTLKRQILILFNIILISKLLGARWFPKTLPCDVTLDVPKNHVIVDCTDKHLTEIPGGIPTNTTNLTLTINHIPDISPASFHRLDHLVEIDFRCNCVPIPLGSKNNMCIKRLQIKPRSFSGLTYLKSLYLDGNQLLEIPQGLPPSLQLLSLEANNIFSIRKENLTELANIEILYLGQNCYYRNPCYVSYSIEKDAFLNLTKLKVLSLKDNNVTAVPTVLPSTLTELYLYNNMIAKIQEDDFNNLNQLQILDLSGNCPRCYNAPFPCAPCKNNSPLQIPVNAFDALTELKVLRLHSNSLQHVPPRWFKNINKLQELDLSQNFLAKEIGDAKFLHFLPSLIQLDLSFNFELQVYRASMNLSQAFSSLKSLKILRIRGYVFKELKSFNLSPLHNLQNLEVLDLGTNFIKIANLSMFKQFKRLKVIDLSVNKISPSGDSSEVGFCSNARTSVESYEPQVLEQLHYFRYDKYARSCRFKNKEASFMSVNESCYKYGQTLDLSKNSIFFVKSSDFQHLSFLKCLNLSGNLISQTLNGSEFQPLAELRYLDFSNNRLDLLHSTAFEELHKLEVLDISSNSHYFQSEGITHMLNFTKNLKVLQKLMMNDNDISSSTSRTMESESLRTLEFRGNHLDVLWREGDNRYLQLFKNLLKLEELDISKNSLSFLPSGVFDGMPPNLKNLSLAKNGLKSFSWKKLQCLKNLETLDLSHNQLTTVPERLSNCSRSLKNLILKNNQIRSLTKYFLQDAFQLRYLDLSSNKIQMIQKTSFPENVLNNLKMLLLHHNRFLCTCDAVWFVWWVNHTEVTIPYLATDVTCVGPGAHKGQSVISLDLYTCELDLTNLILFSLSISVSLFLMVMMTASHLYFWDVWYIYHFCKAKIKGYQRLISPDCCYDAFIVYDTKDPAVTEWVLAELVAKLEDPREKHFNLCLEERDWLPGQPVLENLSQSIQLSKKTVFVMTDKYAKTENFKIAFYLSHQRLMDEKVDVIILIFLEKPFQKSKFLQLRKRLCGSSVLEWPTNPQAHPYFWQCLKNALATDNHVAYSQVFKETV
Method in brief: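 HEK293 cells stably expressing human TLR7 or TLR8, transiently transfected with SEAP reporter plasmid; medium replaced, SIMRA compounds added, 18 h incubation. Supernatant SEAP measured by QuantiBlue; expressed as fold increase in NF-κB activity over PBS control. Tabulated data at 50 μg/mL, representative of three independent experiments.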

[2] = species on record: Homo sapiens; test: Ratio of human TLR7 activity to human TLR8 activity
Method in brief: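 TLR7/TLR8 ratio computed from fold NF-κB (SEAP reporter) activation in HEK293 cells stably expressing human TLR7 versus TLR8, compounds at 50 μg/mL, 18 h exposure; representative of three independent experiments.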

[3] = species on record: Homo sapiens; test: Immunostimulatory activity in human pDC assessed as induction of IFNalpha at 100 ug/ml after 24 hrs; assay type: functional
Method in brief: (§1)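 Human pDCs plated at 1 × 10^6 cells/mL; compounds in PBS added, 37 °C for 24 h; supernatant cytokines/chemokines by human Luminex multiplex kit.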

[4] = system: PBMC; test: Immunomodulatory activity in human PBMC assessed as induction of IL12 at 50 ug/ml after 24 hrs; assay type: functional, cell-based
Method in brief: (§2)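 Human PBMCs plated at 5 × 10^6 cells/mL; compounds dissolved in PBS added at various concentrations, 37 °C for 24 h. Supernatant cytokines/chemokines quantified with human Luminex multiplex kit.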

[5] = system: PBMC; test: Immunomodulatory activity in human PBMC assessed as induction of TNFalpha at 50 ug/ml after 24 hrs; assay type: functional, cell-based; method in brief: as §2
[6] = system: PBMC; test: Immunomodulatory activity in human PBMC assessed as induction of IFNalpha at 50 ug/ml after 24 hrs; assay type: functional, cell-based; method in brief: as §2
[7] = system: PBMC; test: Immunomodulatory activity in human PBMC assessed as induction of MIP1alpha at 50 ug/ml after 24 hrs; assay type: functional, cell-based; method in brief: as §2
[8] = system: PBMC; test: Immunomodulatory activity in human PBMC assessed as induction of MIP1beta at 50 ug/ml after 24 hrs; assay type: functional, cell-based; method in brief: as §2
[9] = system: PBMC; test: Immunomodulatory activity in human PBMC assessed as induction of IP10 at 50 ug/ml after 24 hrs; assay type: functional, cell-based; method in brief: as §2
[10] = system: PBMC; test: Immunomodulatory activity in human PBMC assessed as induction of MCP1 at 50 ug/ml after 24 hrs; assay type: functional, cell-based; method in brief: as §2
[11] = system: PBMC; test: Immunomodulatory activity in human PBMC assessed as induction of IL6 at 50 ug/ml after 24 hrs; assay type: functional, cell-based; method in brief: as §2
[12] = system: PBMC; test: Immunomodulatory activity in human PBMC assessed as induction of IL1-beta at 50 ug/ml after 24 hrs; assay type: functional, cell-based; method in brief: as §2
[13] = species on record: Homo sapiens; test: Immunostimulatory activity in human pDC assessed as induction of IP10 at 100 ug/ml after 24 hrs; assay type: functional; method in brief: as §1
[14] = species on record: Homo sapiens; test: Immunostimulatory activity in human pDC assessed as induction of IL6 at 100 ug/ml after 24 hrs; assay type: functional; method in brief: as §1
[15] = species on record: Homo sapiens; test: Immunostimulatory activity in human mDC assessed as induction of IFNalpha at 100 ug/ml after 24 hrs; assay type: functional
Method in brief: (§3)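 Human mDCs isolated from PBMCs by CD19+ B-cell depletion then BDCA1 positive selection; plated at 1 × 10^6 cells/mL, compounds in PBS, 37 °C for 24 h; supernatant cytokines by human Luminex multiplex. Representative of four independent experiments.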

[16] = species on record: Homo sapiens; test: Immunostimulatory activity in human mDC assessed as induction of IP10 at 100 ug/ml after 24 hrs; assay type: functional; method in brief: as §3
[17] = species on record: Homo sapiens; test: Immunostimulatory activity in human mDC assessed as induction of IL12 at 100 ug/ml after 24 hrs; assay type: functional; method in brief: as §3
[18] = species on record: Homo sapiens; test: Immunostimulatory activity in human mDC assessed as induction of IL6 at 100 ug/ml after 24 hrs; assay type: functional; method in brief: as §3
[19] = species on record: Homo sapiens; test: Immunostimulatory activity in human mDC assessed as induction of TNFalpha at 100 ug/ml after 24 hrs; assay type: functional; method in brief: as §3
[20] = system: Mus musculus; test: Immunomodulatory activity in C57BL/6 mouse assessed as induction of IL12 release at 25 mg/kg, sc after 2 hrs by ELISA; assay type: functional, organism-based; set-up: dose 25 mg/kg
Method in brief: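 Female C57BL/6 wild-type mice, 5–8 weeks old, n=3; compounds given subcutaneously at 10 or 25 mg/kg. Retro-orbital blood at 2 h; serum cytokines by mouse Luminex multiplex or IL-12 ELISA.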

- fold change (FC) [1]: 17.5
- Ratio [2]: 21.9
Structure (SMILES): Nc1ccn([C@@H]2O[C@H](COP(=O)(S)O[C@H]3[C@@H](O)[C@H](n4cnc5c(N)ncnc54)O[C@@H]3COP(=O)(S)O[C@H]3[C@@H](O)[C@H](n4ccc5c(=O)[nH]c(N)nc54)O[C@@H]3COP(=O)(S)O[C@H]3[C@@H](O)[C@H](n4ccc(=O)[nH]c4=O)O[C@@H]3COP(=O)(S)O[C@H]3[C@@H](O)[C@H](n4ccc5c(=O)[nH]c(N)nc54)O[C@@H]3COP(=O)(S)O[C@H]3[C@@H](O)[C@H](n4cnc5c(N)ncnc54)O[C@@H]3COP(=O)(S)O[C@H]3[C@@H](O)[C@H](n4cnc5c(N)ncnc54)O[C@@H]3CO)[C@@H](OP(=O)(S)OC[C@H]3O[C@@H](n4ccc5c(=O)[nH]c(N)nc54)[C@H](O)[C@@H]3OP(=O)(S)OC[C@H]3O[C@@H](n4cnc5c(N)ncnc54)[C@H](O)[C@@H]3OP(=O)(S)OC[C@H]3O[C@@H](n4ccc(=O)[nH]c4=O)[C@H](O)[C@@H]3OP(=O)(S)OC[C@H]3O[C@@H](n4ccc(=O)[nH]c4=O)[C@H](O)[C@@H]3OP(=O)(S)OCC(O)COP(=O)(S)O[C@H]3[C@@H](O)[C@H](n4ccc(=O)[nH]c4=O)O[C@@H]3COP(=O)(S)O[C@H]3[C@@H](O)[C@H](n4ccc(=O)[nH]c4=O)O[C@@H]3COP(=O)(S)O[C@H]3[C@@H](O)[C@H](n4cnc5c(N)ncnc54)O[C@@H]3COP(=O)(S)O[C@H]3[C@@H](O)[C@H](n4ccc5c(=O)[nH]c(N)nc54)O[C@@H]3COP(=O)(S)O[C@H]3[C@@H](O)[C@H](n4ccc(N)nc4=O)O[C@@H]3COP(=O)(S)O[C@H]3[C@@H](O)[C@H](n4cnc5c(N)ncnc54)O[C@@H]3COP(=O)(S)O[C@H]3[C@@H](O)[C@H](n4ccc5c(=O)[nH]c(N)nc54)O[C@@H]3COP(=O)(S)O[C@H]3[C@@H](O)[C@H](n4ccc(=O)[nH]c4=O)O[C@@H]3COP(=O)(S)O[C@H]3[C@@H](O)[C@H](n4ccc5c(=O)[nH]c(N)nc54)O[C@@H]3COP(=O)(S)O[C@H]3[C@@H](O)[C@H](n4cnc5c(N)ncnc54)O[C@@H]3COP(=O)(S)O[C@H]3[C@@H](O)[C@H](n4cnc5c(N)ncnc54)O[C@@H]3CO)[C@H]2O)c(=O)n1 (some centres undefined)
- Activity [3]: Active
- Activity [4]: 174 pg/mL
- Activity [5]: 18 pg/mL
- Activity [6]: 121 pg/mL
- Activity [7]: 3090 pg/mL
- Activity [8]: 6680 pg/mL
- Activity [9]: 55 pg/mL
- Activity [10]: 46700 pg/mL
- Activity [11]: 1900 pg/mL
- Activity [12]: 123 pg/mL
- Activity [13]: Active
- Activity [14]: Active
- Activity [15]: Active
- Activity [16]: Active
- Activity [17]: Active
- Activity [18]: Active
- Activity [19]: Active
- Activity [20]: Active

- fold change (FC) [1]: 0.3
- Activity [2]: Active
Structure (SMILES): Nc1ncnc2c1ncn2[C@@H]1O[C@H](CO)[C@@H](OP(=O)(S)OC[C@H]2O[C@@H](n3cnc4c(N)ncnc43)[C@H](O)[C@@H]2OP(=O)(S)OC[C@H]2O[C@@H](n3cnc4c(N)ncnc43)[C@H](O)[C@@H]2OP(=O)(S)OC[C@H]2O[C@@H](n3cnc4c(N)ncnc43)[C@H](O)[C@@H]2OP(=O)(S)OC[C@H]2O[C@@H](n3cnc4c(N)ncnc43)[C@H](O)[C@@H]2OP(=O)(S)OC[C@H]2O[C@@H](n3cnc4c(N)ncnc43)[C@H](O)[C@@H]2OP(=O)(S)OC[C@H]2O[C@@H](n3cnc4c(N)ncnc43)[C@H](O)[C@@H]2OP(=O)(S)OC[C@H]2O[C@@H](n3cnc4c(N)ncnc43)[C@H](O)[C@@H]2OP(=O)(S)OC[C@H]2O[C@@H](n3cnc4c(N)ncnc43)[C@H](O)[C@@H]2OP(=O)(S)OC[C@H]2O[C@@H](n3cnc4c(N)ncnc43)[C@H](O)[C@@H]2OP(=O)(S)OC[C@H]2O[C@@H](n3cnc4c(N)ncnc43)[C@H](O)[C@@H]2OP(=O)(S)OCC(O)COP(=O)(S)O[C@H]2[C@@H](O)[C@H](n3cnc4c(N)ncnc43)O[C@@H]2COP(=O)(S)O[C@H]2[C@@H](O)[C@H](n3cnc4c(N)ncnc43)O[C@@H]2COP(=O)(S)O[C@H]2[C@@H](O)[C@H](n3cnc4c(N)ncnc43)O[C@@H]2COP(=O)(S)O[C@H]2[C@@H](O)[C@H](n3cnc4c(N)ncnc43)O[C@@H]2COP(=O)(S)O[C@H]2[C@@H](O)[C@H](n3cnc4c(N)ncnc43)O[C@@H]2COP(=O)(S)O[C@H]2[C@@H](O)[C@H](n3cnc4c(N)ncnc43)O[C@@H]2COP(=O)(S)O[C@H]2[C@@H](O)[C@H](n3cnc4c(N)ncnc43)O[C@@H]2COP(=O)(S)O[C@H]2[C@@H](O)[C@H](n3cnc4c(N)ncnc43)O[C@@H]2COP(=O)(S)O[C@H]2[C@@H](O)[C@H](n3cnc4c(N)ncnc43)O[C@@H]2COP(=O)(S)O[C@H]2[C@@H](O)[C@H](n3cnc4c(N)ncnc43)O[C@@H]2COP(=O)(S)O[C@H]2[C@@H](O)[C@H](n3cnc4c(N)ncnc43)O[C@@H]2CO)[C@H]1O (some centres undefined)
- Activity [3]: inactive
- Activity [4]: 138 pg/mL
- Activity [5]: 0 pg/mL
- Activity [6]: 12 pg/mL
- Activity [7]: 43 pg/mL
- Activity [8]: 83 pg/mL
- Activity [9]: 4 pg/mL
- Activity [10]: 724 pg/mL
- Activity [11]: 12 pg/mL
- Activity [12]: 28 pg/mL
- Activity [13]: inactive
- Activity [14]: inactive
- Activity [15]: inactive
- Activity [16]: inactive
- Activity [17]: inactive
- Activity [18]: inactive
- Activity [19]: inactive
